≈ marks a conversion by molar mass, not a printed value. Calls of active or inactive are those of the source. The calls are words filed in the database; no cut-off is given here.
Legend:
[1] = tested on: Staphylococcus aureus; experiment: Antibacterial activity against methicillin-resistant Staphylococcus aureus ATCC 43300 assessed as growth inhibition at 1 mg after 24 hrs by agar-diffusion assay; type: functional, organism-based
Procedure, shortened: (§1)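 Kirby-Bauer well diffusion on an MRSA lawn (0.5 McFarland suspension swabbed onto tryptic soy agar). Four test agents sat in wells equidistant from a centre well holding 1 mg of additive in DMSO; a DMSO-only centre well served as vehicle control. After overnight incubation at 37 °C, the inhibition zones were examined for size or shape change.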

[2] = tested on: Staphylococcus aureus; experiment: Antibacterial activity against methicillin-resistant Staphylococcus aureus ATCC 43300 assessed as growth inhibition at 50 ug after 24 hrs by agar-diffusion assay in presence of GSH; type: functional, organism-based; procedure, shortened: as §1
[3] = tested on: Staphylococcus aureus; experiment: Antibacterial activity against methicillin-resistant Staphylococcus aureus ATCC 43300 assessed as growth inhibition at 50 ug after 24 hrs by agar-diffusion assay in presence of PPh3; type: functional, organism-based; procedure, shortened: as §1
[4] = tested on: Candida albicans; experiment: Antifungal activity against Candida albicans assessed as reduction in viability by trypan blue staining; type: functional
Procedure, shortened: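 C. albicans was exposed in YNB to a 1, 0.5, 0.25 and 0.125 series, following the NCCLS fungal protocol. Non-viable cells were stained with trypan blue and counted in a cell-counting chamber under a microscope at 40X. Controls were untreated cells in YNB and cells heat-killed in PBS (boiled 5 min).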

[5] = tested on: Staphylococcus aureus; experiment: Antibacterial activity against methicillin-susceptible Staphylococcus aureus ATCC 25923 […] by agar dilution method; type: functional
[6] = tested on: Staphylococcus aureus; experiment: Antibacterial activity against methicillin-resistant Staphylococcus aureus ATCC 43300 assessed as growth inhibition at 50 ug after 24 hrs by agar-diffusion assay in presence of valine; type: functional, organism-based; procedure, shortened: as §1
[7] = tested on: Bartonella sp.; experiment: Antibacterial activity against Bartonella ssp. […] by agar dilution method; type: functional
[8] = tested on: Staphylococcus aureus; experiment: Antibacterial activity against methicillin-resistant Staphylococcus aureus ATCC 43300 assessed as reduction in bacterial counts at 4 ug/mL after overnight incubation by […] (reference value: 4.02 x 10^8 cfu/mL); type: functional
[9] = tested on: Escherichia coli; experiment: Antibacterial activity against Escherichia coli K-12 […] by agar dilution method; type: functional, organism-based
[10] = tested on: Staphylococcus aureus; experiment: Antibacterial activity against methicillin-resistant Staphylococcus aureus ATCC 43300 assessed as growth inhibition at 50 ug after 24 hrs by agar-diffusion assay in presence of glycine; type: functional, organism-based; procedure, shortened: as §1
[11] = tested on: Staphylococcus aureus; experiment: Antibacterial activity against methicillin-susceptible Staphylococcus aureus ATCC 25923 assessed as reduction in bacterial counts at 2 ug/mL after overnight incubation […] (reference value: 7.60 x 10^8 cfu/mL); type: functional
Procedure, shortened: (§2)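 Viability count assay against S. aureus ATCC 25923. All tubes started at 10⁵ cfu/mL, and viable bacteria were counted before and after incubation with disulfide at the line's concentration. Tubes without disulfide served as the growth reference. Performed in triplicate.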

[12] = Cytotoxicity against bovine primary aortic endothelial cells at 20 ug/mL after 48 hrs by MTT assay; type: cell-based, Bos taurus; conditions: cattle, endothelial cell
Procedure, shortened: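 Primary bovine aortic endothelial cells were kept in EBM-2 with 10% FBS and penicillin/streptomycin at 37 °C under 5% CO₂. Cells were trypsinized, counted and plated in 96-well dishes, then treated for 48 h. MTT was added and formazan dissolved in DMSO; absorbance was read at 540 nm with 660 nm background. Viability is expressed as percent of untreated control.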

[13] = tested on: Staphylococcus aureus; experiment: Antibacterial activity against methicillin-susceptible Staphylococcus aureus ATCC 25923 assessed as reduction in bacterial counts at 4 ug/mL after overnight incubation […] (reference value: 7.60 x 10^8 cfu/mL); type: functional; procedure, shortened: as §2
[14] = tested on: Staphylococcus aureus; experiment: Antibacterial activity against methicillin-resistant Staphylococcus aureus ATCC 43300 […] by agar dilution method; type: functional
[15] = Antibacterial activity against Francisella tularensis subspecies holarctica LVS after 48 hrs by broth dilution method; type: functional, Francisella tularensis subsp. holarctica LVS
[16] = tested on: Staphylococcus aureus; experiment: Antibacterial activity against methicillin-resistant Staphylococcus aureus ATCC 43300 assessed as growth inhibition at 50 ug after 24 hrs by agar-diffusion assay in presence of lysine; type: functional, organism-based; procedure, shortened: as §1
[17] = tested on: Staphylococcus aureus; experiment: Membrane disrupting activity in methicillin-resistant Staphylococcus aureus ATCC 43300 by scanning electron microscopy; type: functional, organism-based
Procedure, shortened: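 Scanning electron microscopy of MRSA cells before and after disulfide treatment during Kirby-Bauer agar diffusion experiments, assessing external cell morphology and cell-wall integrity.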

[18] = tested on: Staphylococcus aureus; experiment: Antibacterial activity against methicillin-resistant Staphylococcus aureus ATCC 43300 assessed as growth inhibition at 50 ug after 24 hrs by agar-diffusion assay in presence of CoA; type: functional, organism-based; procedure, shortened: as §1
[19] = tested on: Staphylococcus aureus; experiment: Antibacterial activity against methicillin-resistant Staphylococcus aureus ATCC 43300 assessed as growth inhibition at 50 ug after 24 hrs by agar-diffusion assay in presence of iPrSSiPr; type: functional, organism-based; procedure, shortened: as §1
[20] = tested on: Staphylococcus aureus; experiment: Antibacterial activity against methicillin-resistant Staphylococcus aureus ATCC 43300 assessed as reduction in bacterial counts at 2 ug/mL after overnight incubation by […] (reference value: 4.02 x 10^8 cfu/mL); type: functional
[21] = tested on: Staphylococcus aureus; experiment: Antibacterial activity against methicillin-resistant Staphylococcus aureus ATCC 43300 assessed as growth inhibition at 50 ug after 24 hrs by agar-diffusion assay in presence of cystine; type: functional, organism-based

CC(C)OSSOC(C)C
growth inhibition (GI) [1]: Active | growth inhibition (GI) [2]: inactive | growth inhibition (GI) [3]: Active | MIC [4]: 0.5 µg/mL (≈ 2.74 µM) | MIC [5]: 1 µg/mL (≈ 5.49 µM) | growth inhibition (GI) [6]: Active | Activity [7]: inactive | Activity [8]: 2.88 ×10³ CFU/ml | Activity [9]: inactive | growth inhibition (GI) [10]: Active | Activity [11]: 3.86 ×10⁴ CFU/ml | Activity [12]: Non-toxic | Activity [13]: 2.04 ×10³ CFU/ml | MIC [14]: 0.5 µg/mL (≈ 2.74 µM) | MIC [15]: 4 µg/mL (≈ 21.9 µM) | growth inhibition (GI) [16]: Active | Activity [17]: inactive | growth inhibition (GI) [18]: inactive | growth inhibition (GI) [19]: Active | Activity [20]: >1.2 ×10⁶ CFU/ml | growth inhibition (GI) [21]: inactive
